Results published in ChEMBL document CHEMBL1126899, “Nonpeptide angiotensin II antagonists derived from 1H-pyrazole-5-carboxylates and 4-aryl-1H-imidazole-5-carboxylates” (J Med Chem, 1993).
pIC50: −log10 of the molar value.

Assays:
[1] = target: T1, Type-1 angiotensin II receptor (Oryctolagus cuniculus, UniProt P34976); experiment: Evaluation of Angiotensin II antagonistic activity by displacement of [125I]-Sar Ile-AII at the rabbit aorta Angiotensin II receptor, type 1; assay type: tissue-based
T1 sequence (P34976 whole entry): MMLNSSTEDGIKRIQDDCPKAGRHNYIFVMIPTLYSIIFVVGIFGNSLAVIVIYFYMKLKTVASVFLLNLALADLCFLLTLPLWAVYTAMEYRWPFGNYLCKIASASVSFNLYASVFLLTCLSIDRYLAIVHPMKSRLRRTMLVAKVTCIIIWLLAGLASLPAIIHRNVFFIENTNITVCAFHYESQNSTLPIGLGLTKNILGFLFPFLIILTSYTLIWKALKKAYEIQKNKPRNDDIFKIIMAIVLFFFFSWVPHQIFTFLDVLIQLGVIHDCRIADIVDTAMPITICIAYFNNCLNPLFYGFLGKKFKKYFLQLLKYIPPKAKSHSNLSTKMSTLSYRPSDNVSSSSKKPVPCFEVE
Outline: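 Rabbit aorta membranes, run without BSA. Competition against [¹²⁵I]Sar¹Ile⁸-AII, in duplicate tubes. Some values are means of two or more separate assays. Standard error is estimated at <30% of the mean.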

[2] = tested on: Rattus norvegicus; experiment: Time to produce onset of action for inhibition of Angiotensin II pressor response in conscious, normotensive rats at 0.1 mg/kg iv; assay type: functional
Outline: (§1)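 Conscious male Sprague-Dawley rats (300–400 g), instrumented for iv dosing and arterial pressure. A single iv or po bolus of compound (PEG 400 for some oral doses), then repeated AII challenges at 0.1 μg/kg iv. […] Averaged from at least two rats unless noted.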

[3] = tested on: Rattus norvegicus; experiment: Time to produce onset of action for inhibition of Angiotensin II pressor response in conscious, normotensive rats at 0.3 mg/kg po; assay type: functional; outline: as §1
[4] = tested on: Rattus norvegicus; experiment: Time to produce onset of action for inhibition of Angiotensin II pressor response in conscious, normotensive rats at 1 mg/kg iv; assay type: functional; outline: as §1
[5] = tested on: Rattus norvegicus; experiment: Time to produce onset of action for inhibition of Angiotensin II pressor response in conscious, normotensive rats at 1 mg/kg po; assay type: functional; outline: as §1
[6] = tested on: Rattus norvegicus; experiment: Peak percent inhibition of Angiotensin II pressor response in conscious, normotensive rats at 0.1 mg/kg iv; assay type: functional
Outline: (§2)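 Male Sprague-Dawley rats (300–400 g), conscious, catheterized for iv dosing and for arterial pressure and heart rate. Compound given iv or po; PEG 400 vehicle in some oral cases. AII 0.1 μg/kg iv boluses at set intervals afterward. % inhibition of the MAP rise was calculated at each time point, and the peak was taken. Averaged from at least two rats unless noted.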

[7] = tested on: Rattus norvegicus; experiment: Peak percent inhibition of Angiotensin II pressor response in conscious, normotensive rats at 1 mg/kg iv; assay type: functional; outline: as §2
[8] = tested on: Rattus norvegicus; experiment: Peak percent inhibition of Angiotensin II pressor response in conscious, normotensive rats at 1 mg/kg po; assay type: functional; outline: as §2
[9] = tested on: Rattus norvegicus; experiment: Peak percent inhibition of Angiotensin II pressor response in conscious, normotensive rats at 0.3 mg/kg po; assay type: functional; outline: as §2
[10] = tested on: Rattus norvegicus; experiment: Peak percent inhibition of Angiotensin II pressor response in conscious, normotensive rats at 0.3 mg/kg po(no. of animals treated); assay type: functional; outline: as §2
[11] = tested on: Rattus norvegicus; experiment: Time to produce onset of action for inhibition of pressor response in conscious, normotensive rats at 0.1 mg/kg iv (no. of animals treated); assay type: functional; outline: as §1
[12] = tested on: Rattus norvegicus; experiment: Time to produce onset of action for inhibition of pressor response in conscious, normotensive rats at 0.3 mg/kg po (no. of animals treated); assay type: functional; outline: as §1
[13] = tested on: Rattus norvegicus; experiment: Peak percent inhibition of Angiotensin II pressor response in conscious, normotensive rats at 0.1 mg/kg iv (no. of animals treated); assay type: functional; outline: as §2
[14] = tested on: Rattus norvegicus; experiment: Time to produce onset of action for inhibition of Angiotensin II pressor response in conscious, normotensive rats at 0.3 mg/kg iv; assay type: functional; outline: as §1
[15] = tested on: Rattus norvegicus; experiment: Peak percent inhibition of Angiotensin II pressor response in conscious, normotensive rats at 0.3 mg/kg iv; assay type: functional; outline: as §2
[16] = tested on: Rattus norvegicus; experiment: Time to produce onset of action for inhibition of pressor response in conscious, normotensive rats at 1 mg/kg iv (no. of animals treated); assay type: functional; outline: as §1
[17] = tested on: Rattus norvegicus; experiment: Peak percent inhibition of Angiotensin II pressor response in conscious, normotensive rats at 1 mg/kg iv (no. of animals treated); assay type: functional; outline: as §2

SMILES | pIC50 [1] | also measured
CCCc1nn(-c2c(Cl)cccc2Cl)c(C(=O)O)c1Cc1ccc(-c2ccccc2-c2nn[nH]n2)cc1 | 9.16 | Duration [2]: 5.4 h; Duration [3]: >3 h; Duration [4]: >6 h; Duration [5]: >23 h; inhibition in vivo at 0.1 mg/kg [6]: 60%; inhibition in vivo at 1 mg/kg [7]: 100%; inhibition in vivo at 1 mg/kg [8]: 87%; inhibition in vivo at 0.3 mg/kg [9]: 56%
CCCCc1nn(CC(F)(F)F)c(C(=O)OCC)c1Cc1ccc(-c2ccccc2-c2nn[nH]n2)cc1 | 7.52 | –
CCCCc1nc(-c2ccccc2)c(C(=O)OCC)n1Cc1ccc(-c2ccccc2-c2nn[nH]n2)cc1 | 7.39 | –
CCCc1nn(-c2ccccc2C(F)(F)F)c(C(=O)OCC)c1Cc1ccc(-c2ccccc2-c2nnn[nH]2)cc1 | 7.25 | –
CCCCc1nn(-c2c(Cl)cccc2Cl)c(C(=O)O)c1Cc1ccc(-c2ccccc2-c2nn[nH]n2)cc1 | 9.74 | Duration [2]: >4.5 h; Duration [5]: >4.5 h; inhibition in vivo at 0.1 mg/kg [6]: 80%; inhibition in vivo at 1 mg/kg [8]: 79%
CCCCc1nn(CCc2ccccc2)c(C(=O)O)c1Cc1ccc(-c2ccccc2-c2nn[nH]n2)cc1 | 9.62 | Duration [4]: >24 h; inhibition in vivo at 1 mg/kg [7]: 95%
CCCCc1nn(Cc2ccccc2)c(C(=O)O)c1Cc1ccc(-c2ccccc2-c2nn[nH]n2)cc1 | 9.70 | Duration [2]: >5 h; Duration [3]: >3 h; Duration [5]: >24 h; inhibition in vivo at 0.1 mg/kg [6]: 68%; inhibition in vivo at 0.3 mg/kg [10]: 75%; inhibition in vivo at 1 mg/kg [8]: 100%
CCCCc1nn(-c2cccc(Cl)c2Cl)c(C(=O)O)c1Cc1ccc(-c2ccccc2-c2nnn[nH]2)cc1 | 9.11 | –
CCCCc1nn(-c2ccccc2C)c(C(=O)OCC)c1Cc1ccc(-c2ccccc2-c2nn[nH]n2)cc1 | 7.89 | –
CCCCc1nn(-c2ccc(OC)cc2)c(C(=O)O)c1Cc1ccc(-c2ccccc2-c2nn[nH]n2)cc1 | 9.10 | –
CCCCc1nn(Cc2ccccc2)c(C(=O)OCC)c1Cc1ccc(-c2ccccc2-c2nnn[nH]2)cc1 | < 7.00 | –
CCCCc1nn(-c2ccccc2-c2ccccc2)c(C(=O)OCC)c1Cc1ccc(-c2ccccc2-c2nn[nH]n2)cc1 | 7.64 | –
CCCCc1nn(-c2cccc(Cl)c2Cl)c(C(=O)OCC)c1Cc1ccc(-c2ccccc2-c2nnn[nH]2)cc1 | 7.05 | –
CCCCc1nn(-c2ccccc2C(F)(F)F)c(C(=O)OCC)c1Cc1ccc(-c2ccccc2-c2nnn[nH]2)cc1 | 7.68 | –
CCCCc1nc(-c2ccccc2Cl)c(C(=O)O)n1Cc1ccc(-c2ccccc2-c2nn[nH]n2)cc1 | 9.26 | Duration [11]: >6 h; Duration [12]: 0.4 h; inhibition in vivo at 0.1 mg/kg [13]: 88%; inhibition in vivo at 0.3 mg/kg [10]: 50%
CCCCc1nn(-c2ccc(Cl)cc2Cl)c(C(=O)O)c1Cc1ccc(-c2ccccc2-c2nn[nH]n2)cc1 | 9.22 | –
CCCc1nn(CC(F)(F)F)c(C(=O)OCC)c1Cc1ccc(-c2ccccc2-c2nnn[nH]2)cc1 | 7.12 | –
CCCCc1nn(-c2ccc(OC)cc2[N+](=O)[O-])c(C(=O)O)c1Cc1ccc(-c2ccccc2-c2nnn[nH]2)cc1 | 8.60 | –
CCCc1nn(-c2ccccc2C(F)(F)F)c(C(=O)O)c1Cc1ccc(-c2ccccc2-c2nn[nH]n2)cc1 | 9.17 | Duration [3]: >3.5 h; Duration [4]: >6 h; Duration [5]: >3.5 h; Duration [14]: ~4 h; inhibition in vivo at 0.3 mg/kg [15]: 77%; inhibition in vivo at 1 mg/kg [7]: 100%; inhibition in vivo at 1 mg/kg [8]: 71%; inhibition in vivo at 0.3 mg/kg [9]: 57%
CCCCc1nn(-c2cccc(Cl)c2)c(C(=O)O)c1Cc1ccc(-c2ccccc2-c2nn[nH]n2)cc1 | 8.64 | –
CCCCc1nn(-c2ccccc2[N+](=O)[O-])c(C(=O)OCC)c1Cc1ccc(-c2ccccc2-c2nnn[nH]2)cc1 | 8.02 | –
CCCCc1nn(-c2ccc(Cl)cc2)c(C(=O)OCC)c1Cc1ccc(-c2ccccc2-c2nn[nH]n2)cc1 | 7.00 | –
CCCc1[nH]nc(C(=O)OCC)c1Cc1ccc(-c2ccccc2-c2nnn[nH]2)cc1 | 6.80 | –
CCCCc1nn(-c2ccc(OC)cc2)c(C(=O)OCC)c1Cc1ccc(-c2ccccc2-c2nnn[nH]2)cc1 | 7.70 | –
CCCCc1n[nH]c(C(=O)OCC)c1Cc1ccc(-c2ccccc2-c2nn[nH]n2)cc1 | 6.89 | Duration [4]: >5 h; inhibition in vivo at 1 mg/kg [7]: 80%

SMILES | pIC50 [1] | also measured
O=C(O)c1c(Cc2ccc(-c3ccccc3-c3nn[nH]n3)cc2)c(CC2CC2)nn1-c1c(Cl)cccc1Cl | 8.43 | –
CCCCc1nn(-c2cc(Cl)ccc2Cl)c(C(=O)OCC)c1Cc1ccc(-c2ccccc2-c2nn[nH]n2)cc1 | 6.98 | –
CCCc1nc(C(F)(F)C(F)(F)F)c(C(=O)O)n1Cc1ccc(-c2ccccc2-c2nnn[nH]2)cc1 | 8.96 | –
CCCCc1nn(CC)c(C(=O)O)c1Cc1ccc(-c2ccccc2-c2nn[nH]n2)cc1 | 8.57 | –
CCCCc1nn(-c2ccccc2Cl)c(C(=O)OCC)c1Cc1ccc(-c2ccccc2-c2nn[nH]n2)cc1 | 7.89 | Duration [5]: >2.5 h; inhibition in vivo at 1 mg/kg [7]: 43%; inhibition in vivo at 1 mg/kg [8]: 50%
CCCCc1nn(-c2ccc(Cl)cc2)c(C(=O)O)c1Cc1ccc(-c2ccccc2-c2nn[nH]n2)cc1 | 8.89 | –
CCCCc1nn(-c2c(Cl)cccc2Cl)c(C(=O)OCC)c1Cc1ccc(-c2ccccc2-c2nnn[nH]2)cc1 | 8.10 | –
CCCc1nn(Cc2ccccc2)c(C(=O)OCC)c1Cc1ccc(-c2ccccc2-c2nn[nH]n2)cc1 | 7.66 | –
CCCCc1nn(-c2cc(Cl)ccc2Cl)c(C(=O)O)c1Cc1ccc(-c2ccccc2-c2nnn[nH]2)cc1 | 8.49 | –
CCCCc1nn(-c2ccccc2Cl)c(C(=O)O)c1Cc1ccc(-c2ccccc2-c2nn[nH]n2)cc1 | 9.46 | Duration [4]: >6 h; Duration [5]: >3 h; Duration [14]: ~3.8 h; inhibition in vivo at 0.3 mg/kg [15]: 73%; inhibition in vivo at 1 mg/kg [7]: 93%; inhibition in vivo at 1 mg/kg [8]: 64%
CCCCc1nn(-c2ccccc2C)c(C(=O)O)c1Cc1ccc(-c2ccccc2-c2nn[nH]n2)cc1 | 9.34 | –
CCCCc1nn(-c2ccccc2-c2ccccc2)c(C(=O)O)c1Cc1ccc(-c2ccccc2-c2nnn[nH]2)cc1 | 9.19 | –
CCCCc1nn(-c2c(Cl)cc(Cl)cc2Cl)c(C(=O)O)c1Cc1ccc(-c2ccccc2-c2nnn[nH]2)cc1 | 9.30 | –
CCCCc1nn(CC(F)(F)F)c(C(=O)O)c1Cc1ccc(-c2ccccc2-c2nn[nH]n2)cc1 | 9.28 | –
CCCCc1nn(-c2ccc(Cl)cc2Cl)c(C(=O)OCC)c1Cc1ccc(-c2ccccc2-c2nnn[nH]2)cc1 | 8.17 | –
CCOC(=O)c1c(Cc2ccc(-c3ccccc3-c3nnn[nH]3)cc2)c(CC2CC2)nn1-c1c(Cl)cccc1Cl | 7.12 | –
CCCCc1n[nH]c(C(=O)O)c1Cc1ccc(-c2ccccc2-c2nn[nH]n2)cc1 | 8.70 | Duration [16]: >6 h; inhibition in vivo at 1 mg/kg [17]: 94%
CCCc1nn(-c2c(Cl)cccc2Cl)c(C(=O)OCC)c1Cc1ccc(-c2ccccc2-c2nn[nH]n2)cc1 | 7.70 | –
CCCCc1nn(-c2c(Cl)cc(Cl)cc2Cl)c(C(=O)OCC)c1Cc1ccc(-c2ccccc2-c2nn[nH]n2)cc1 | 7.43 | –
CCCCc1nn(-c2ccccn2)c(C(=O)OCC)c1Cc1ccc(-c2ccccc2-c2nnn[nH]2)cc1 | 7.74 | –
CCCCc1nn(-c2cccc(Cl)c2)c(C(=O)OCC)c1Cc1ccc(-c2ccccc2-c2nn[nH]n2)cc1 | 7.26 | –
CCCCc1nn(-c2ccccn2)c(C(=O)O)c1Cc1ccc(-c2ccccc2-c2nn[nH]n2)cc1 | 8.77 | –
CCCCc1nn(-c2ccccc2[N+](=O)[O-])c(C(=O)O)c1Cc1ccc(-c2ccccc2-c2nnn[nH]2)cc1 | 8.77 | –
CCCCc1nn(-c2ccccc2)c(C(=O)OCC)c1Cc1ccc(-c2ccccc2-c2nnn[nH]2)cc1 | 7.09 | –
CCCCc1nn(-c2ccccc2C(F)(F)F)c(C(=O)O)c1Cc1ccc(-c2ccccc2-c2nn[nH]n2)cc1 | 9.62 | Duration [2]: 3.5 h; Duration [4]: 5.3 h; inhibition in vivo at 0.1 mg/kg [6]: 57%; inhibition in vivo at 1 mg/kg [7]: 100%
